# Shown are actives, neighbours in structure and some others; about 2.1% of the full set was active somewhere.
# LMPTP block – blocks human LMPTP phosphatase. recombinant LMPTP-A, OMFP fluorogenic substrate, fluorescence intensity. inhibition, % at 20 µM. 360,000 tested, 0.22% active;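 active = compounds that cut the enzyme signal by at least half of the control window in the single-dose screen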;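 also: plate controls were DMSO wells with enzyme plus substrate for no effect and substrate without enzyme for full effect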
# Target sequence (P24666 whole entry, looked up): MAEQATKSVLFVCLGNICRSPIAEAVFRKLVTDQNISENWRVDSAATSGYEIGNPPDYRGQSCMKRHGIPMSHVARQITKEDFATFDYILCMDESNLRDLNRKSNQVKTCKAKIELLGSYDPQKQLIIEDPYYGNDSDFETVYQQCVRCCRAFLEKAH
#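 Material: LMPTP-A; amount: 0.625 nM enzyme; doses: single 20 µM dose; times: reaction 50 min, room temperature, dark; technique: fluorescence intensity of OMFP turnover product; benchmarks: no-enzyme and uninhibited controls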
# GRK2 aptamer HTS – inhibitors of human GRK2 displacing RNA aptamer; P25098; bead flow cytometry, FAM-aptamer displacement from GRK2; inhibition of aptamer binding, % at 10 µM; 330,000 tested, 0.59% active; AID 488847;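 active = inhibition of aptamer binding above 40%, roughly 3 SD of noise, on plates passing a quality check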;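 also: median bead fluorescence of bound FAM aptamer so fluorescent compounds give negative values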
# SUMO1-SIM PPI – modulators of human SUMO1-mediated protein-protein interactions; inhibition, % at 20 µM; P63165; AID 602429; SUMO1 binding to a labelled peptide, TR-FRET, 1 h; 360,000 tested, 0.33% active; in the data active = inhibition above about 37%
# Target sequence (P63165 whole entry, looked up): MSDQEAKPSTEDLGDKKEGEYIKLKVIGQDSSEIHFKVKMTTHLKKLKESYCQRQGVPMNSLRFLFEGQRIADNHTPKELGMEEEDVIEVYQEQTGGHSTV
# Scp1 inh – blocks human Scp-1 phosphatase activity; Recombinant Scp1, phosphopeptide, malachite green phosphate absorbance; inhibition, % at 20 µM; 340,000 tested, 0.88% active;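 active = inhibition above about 50% at 20 µM, limit read from the data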;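 also: plate controls were DMSO wells with enzyme for no effect and wells lacking enzyme for full effect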
# Target sequence (Q9GZU7 76-261 limits assumed): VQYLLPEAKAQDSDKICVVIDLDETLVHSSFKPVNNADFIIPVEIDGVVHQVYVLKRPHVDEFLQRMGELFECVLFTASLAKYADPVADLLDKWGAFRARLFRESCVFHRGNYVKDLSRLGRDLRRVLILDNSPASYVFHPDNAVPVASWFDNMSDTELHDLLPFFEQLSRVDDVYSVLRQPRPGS
#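 System: truncated SCP-1 phosphatase (76-261aa); medium: Tris acetate buffer pH 5.5 with MgCl2 and Tween-20; incubation: 45 min room-temperature reaction, 5 min colour, 30 min stabiliser; compound: single 20 µM dose, 1% DMSO; reagent: Phosphorylated 17-residue peptide substrate; read-out: % inhibition at 20 µM; technique: colorimetric free-phosphate detection, absorbance 630 nm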
# DNMT1 inh – DNMT1 (human) enzyme inhibition | AID 588458 | inhibition (reported as % activation of signal), % at 10 µM | DNMT1 molecular beacon, Hinp1I cleavage, fluorescence | P26358 | 360,000 tested, 0.83% active; in the data active = inhibition above about 50%
# STEP inh – inhibitors of human striatal-enriched phosphatase STEP; inhibition, % at 20 µM; 360,000 tested, 0.25% active; AID 588621; P54829; recombinant STEP, OMFP fluorogenic substrate, fluorescence;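 active = inhibition at 20 µM, scaled per plate between control wells, above about 37%, limit read from the data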;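 also: 0% = DMSO with enzyme and substrate and 100% = substrate only without enzyme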
#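 System: isolated STEP enzyme; schedule: 20 min enzyme reaction at room temperature, protected from light; medium: Bis-Tris buffer pH 6.0, 2.5 mM DTT, 0.005% Tween 20; signal: fluorescence, 480/540 nm; dosing: single compound dose of 20 µM, 1% DMSO final; also added: OMFP substrate, 25 µM final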
# GRK2 CP1 – human GRK2 inhibition confirmation, cherry pick 1; shares compounds with GRK2 aptamer HTS; bead-bound GRK2, FAM-aptamer displacement, flow cytometry; aptamer displacement, % at 10 µM; 2,000 tested, 4% active;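 active = aptamer displacement above 40%, near three times the noise of non-fluorescent compounds, on plates passing quality checks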;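 also: negative values mostly reflect intrinsic compound fluorescence rather than true enhancement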
# Aptamer quench SP – quenches fluorescent RNA aptamer, GRK2 hit artifact; shares compounds with GRK2 aptamer HTS; Carboxyfluorescein RNA aptamer on beads, flow cytometry quenching; hits give low values; fluorescence response (% of DMSO), % at 10 µM; 2,000 tested, under 10 active; AID 504580;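 active = compounds that quench the bead-bound fluorescent RNA probe, cutting fluorescence to under half of the solvent control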;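 also: counterscreen run without GRK2 so only probe quenching by compound is measured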
# * = called active by the depositor; . = no result shown.
SMILES,LMPTP block,GRK2 aptamer HTS,SUMO1-SIM PPI,Scp1 inh,DNMT1 inh,STEP inh,GRK2 CP1,Aptamer quench SP
CC(Nc1nc(-c2ccc(F)cc2)cs1)c1nc2cc(Cl)c(N3CCCCC3)cc2n1CCOCCO (stereo not given),2,0,2,-2,-37,8,-1,103
N#CC(c1ccc(O)cc1)c1ncc(C(F)(F)F)cc1Cl (stereo not given),1,0,-2,1,-4,9,.,.
Cc1ccc(N(CC(=O)N/N=C/c2cccc(Br)c2)S(C)(=O)=O)cc1,-1,0,3,-5,1,-2,.,.
CC(=O)Nc1nc(-c2ccccc2)cc(-c2ccco2)c1C#N,0,80*,-22,-10,1,0,-4,99
COc1ccc(N2C(=NC(=O)c3ccccc3)SC3CS(=O)(=O)CC32)cc1 (stereo not given),0,1,-3,6,0,0,.,.
CCCNC(=O)NC(=O)CSc1nnc(-c2ccncc2)n1CC,-2,61*,1,-7,-1,-2,-2,100
CC(C)CCn1c(COc2ccccc2)n[nH]c1=S,-1,53*,2,6,0,-2,-8,106
CN(C(=O)c1ccccc1C(=O)OCC(=O)c1ccccc1)c1ccccc1,-9,75*,-19,-14,2,-3,-18,98
O=c1ccn([C@@H]2O[C@H](CNCc3cccc4c3sc3ccccc34)[C@@H](O)[C@H]2O)c(=O)[nH]1,0,.,0,.,4,-2,.,.
COc1ccc(NC(=O)CSc2nncn2C)c([N+](=O)[O-])c1,-1,51*,-18,-2,7,2,-1,104
CN(Cc1ccccc1)Cc1nc2c(c(=O)n(C)c(=O)n2C)n1CCc1ccccc1,-2,40,-2,7,-4,-3,-1,98
CN(C)c1ccc(/C=N/NC(=O)c2cc(-c3ccc4c(c3)OCO4)n[nH]2)cc1,21,0,7,-14,0,13,.,.
O=C(NNC(=S)NCc1ccco1)c1ccc(S(=O)(=O)N2CCOCC2)cc1,0,1,1,-12,1,-2,.,.
O=C(O)c1ccc2ncc(NC(=O)c3ccc(F)cc3)c(=O)n2c1,1,0,-29,-10,1,-2,.,.
CC(CNC(=O)c1ccccc1Cl)c1ccccc1 (stereo not given),-2,5,3,-5,-6,0,.,.
OC(c1ccccc1)(c1nc(-c2ccc(Cl)cc2)cs1)C(F)(F)F (stereo not given),2,.,0,.,-18,-1,.,.
CC1(C)C2CC[C@]3(C)C(CC=C4[C@@H]5C[C@@](C)(CO)[C@@H](O)C[C@]5(C(=O)O)CC[C@]43C)[C@@]2(C)CC[C@@H]1O (stereo not given in full),1,4,0,10,-2,-1,.,.
CC(C)(C)S(=O)N1Cc2cc(CO)ccc2[C@H]1CCO (stereo not given in full),-1,.,-1,.,1,2,.,.
C=CCSc1nnc(CC(OC)OC)n1-c1ccccc1,0,7,-3,-7,5,2,.,.
Cc1ccc2c(COC(=O)CNC(=O)c3ccco3)cc(=O)oc2c1C,1,2,-2,5,3,3,.,.
COc1ccccc1Oc1coc2c(CN3CCOCC3)c(O)ccc2c1=O,0,2,4,-2,0,-1,.,.
CCOC(=O)CSc1nnc(CSc2nc3sc4c(c3c(=O)[nH]2)CCC4)n1C,-1,67*,3,-8,11,1,1,101
COCCCNc1nc2cc(OC)c(OC)cc2c2nc(-c3ccccc3)nn12,2,0,7,-7,-8,2,.,.
